Results from publication PMC6407133 (Journal of the American Chemical Society, 2018).
Like-named read-outs stand apart in the source and are kept apart here.

Experiments:
P. berghei = assay: Plasmodium berghei mouse model of infection; assay type: in vivo; settings: CD1 mice, 50 mg/kg once daily for 4 days, intravenous
[1] = test system: non-confluent human foreskin fibroblast (HFF) cells; assay: Cell viability assay in mammalian cells; assay type: cell-based; settings: non-confluent HFFs
Method in brief: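 Nontransformed primary human foreskin fibroblasts, Mycoplasma-tested, seeded nonconfluent at 2500 cells/well less than 24 h before dosing. Test compound dose–response dilutions in media applied for 1 h (then washed out) or 72 h. Viability read by CellTiter-Blue. EC50 values are the mean of n = 9 cultures from three independent experiments run in triplicate.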

P. falciparum W2 = assay: P. falciparum replication assay; assay type: cell-based, Plasmodium falciparum; settings: read-out: 72 h EC50 Pf; 72 h treatment, no washout; P. falciparum W2 ring stage

Compound: CC(C)C[C@@H](/C=C/S(C)(=O)=O)NC(=O)[C@H](CC(C)C)NC(=O)[C@H](Cc1c[nH]c2ccccc12)NC(=O)CN1CCOCC1 [WLL-vs]
- reduction of parasites on day 4 (P. berghei): 98%
- EC50 ([1]; read-out: 1 h EC50 HFF, 1 h treatment): 65.5 ± 15.2 µM
- EC50 ([1]; read-out: 72 h EC50 HFF, 72 h treatment): 1.52 ± 0.41 µM
- EC50 (P. falciparum W2): 0.015 ± 0.005 µM
